In ChEMBL document CHEMBL3826936, “Alkyne-substituted diminazene as G-quadruplex binders with anticancer activities” (Eur J Med Chem, 2016):
Calls of active or inactive are those of the source. The rule behind the calls is not given here.

How the values were obtained:
[1] = Binding affinity to 5'-FAM/3'-TAMRA labeled c-MYC 22-mer G-quadruplex DNA (unknown origin) assessed as change in melting temperature at 4 uM after 12 hrs by TR-FRET assay
Outline: (§1)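 Dual-labeled FAM/TAMRA oligos diluted to 800 nM in 60 mM potassium cacodylate (pH 7.2), annealed 10 min at 85 °C and cooled to room temperature. Mixed 1:1 with ligand at […] in the same buffer. Equilibrated at least 12 h at 4 °C. ΔT1/2 taken as melting temperature with minus without ligand, in triplicate, averaged.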

[2] = Binding affinity to 5'-FAM/3'-TAMRA labeled F21T 21-mer G-quadruplex DNA (unknown origin) assessed as change in melting temperature at 4 uM after 12 hrs by TR-FRET assay; outline: as §1
[3] = Binding affinity to 5'-FAM/3'-TAMRA labeled c-kit2 26-mer G-quadruplex DNA (unknown origin) assessed as change in melting temperature at 4 uM after 12 hrs by TR-FRET assay; outline: as §1
[4] = Binding affinity to 5'-FAM/3'-TAMRA labeled k-RAS21R 21-mer G-quadruplex DNA (unknown origin) assessed as change in melting temperature at 4 uM after 12 hrs by TR-FRET assay; outline: as §1
[5] = Binding affinity to 5'-FAM/3'-TAMRA labeled 26-mer duplex DNA (unknown origin) assessed as change in melting temperature at 4 uM after 12 hrs by TR-FRET assay
[6] = Antiproliferative activity against human OVCAR3 cells after 72 hrs by WST-1 assay; format: functional; settings: OVCAR-3, 72 h
Outline: (§2)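 Cells seeded in 96-well plates the afternoon before treatment, at numbers keeping them in log-phase growth; about 18 h later, compounds semi-serially diluted in DMSO then growth medium and added. Incubation 72 h, then WST-1 added and plates read after 4 more hours at 37 °C. GI50 derived from curve fits; viability expressed relative to DMSO control.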

[7] = Antiproliferative activity against human PC3 cells after 72 hrs by WST-1 assay; format: functional; settings: PC-3, 72 h; outline: as §2
[8] = system: MDA-MB-231; assay: Antiproliferative activity against human MDA-MB-231 cells after 72 hrs by WST-1 assay; format: functional; settings: MDA-MB-231, 72 h; outline: as §2
[9] = Binding affinity to 5'-FAM/3'-TAMRA labeled c-MYC 22-mer G-quadruplex DNA (unknown origin) at 4 uM in presence of 26-mer duplex DNA by TR-FRET assay
[10] = Antiproliferative activity against human OVCAR3 cells assessed as cell viability at 20 uM after 72 hrs by WST-1 assay relative to control; format: functional; settings: OVCAR-3, 72 h, read-out: Activity; outline: as §2
[11] = Antiproliferative activity against human PC3 cells assessed as cell viability at 20 uM after 72 hrs by WST-1 assay relative to control; format: functional; settings: PC-3, 72 h, read-out: Activity; outline: as §2
[12] = system: MDA-MB-231; assay: Antiproliferative activity against human MDA-MB-231 cells assessed as cell viability at 20 uM after 72 hrs by WST-1 assay relative to control; format: functional; settings: MDA-MB-231, 72 h, read-out: Activity; outline: as §2
[13] = Binding affinity to wild type c-MYC 24-mer G-quadruplex DNA (unknown origin) at 4:1 ligand:DNA molar ratio by isothermal titration calorimetry
[14] = Antiproliferative activity against human bone marrow cells after 72 hrs by WST-1 assay; format: cell-based, Bone marrow cell
Outline: (§3)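 Cells seeded the afternoon before treatment at densities giving log-phase growth; about 18 h later compounds, semi-serially diluted in DMSO then growth medium, were added. After 72 h WST-1 was added, with a further 4 h at 37 °C before plate reading. GI50 values were calculated from the curves. NBM was grown in RPMI; MCR5A was handled per ATCC.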

[15] = Antiproliferative activity against human MCR5A cells after 72 hrs by WST-1 assay; format: cell-based; outline: as §3
[16] = Stabilization of c-MYC Pu27 G-quadruplex DNA (unknown origin) assessed as inhibition of Taq polymerase-mediated polymerization/extension of Pu27 and Pu27rev oligomers at 25 uM preincubated for 6 hrs followed by Taq polymerase addition by PCR stop assay
Outline: (§4)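 Each 25 µL PCR mix held 1x buffer, 5 µM template (Pu27, Pu27-13,14 or Pu-mutant) and 5 µM Pu27rev, plus ligand at various concentrations, and was held at 4 °C for 6 h. Then 200 µM dNTPs and 5 U Taq were added. Cycling: 94 °C 3 min, then 20 cycles of 94 °C 30 s, 58 °C 30 s and 72 °C 30 s. Reactions without compound served as control.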

[17] = Stabilization of c-MYC template Pu27-13,14 mutant DNA (unknown origin) assessed as inhibition of Taq polymerase-mediated polymerization/extension of Pu27-13,14 mutant and Pu27rev oligomers at 10 uM preincubated for 6 hrs followed by Taq polymerase addition by PCR stop assay; outline: as §4
[18] = Stabilization of c-MYC template Pu27 mutant DNA (unknown origin) assessed as inhibition of Taq polymerase-mediated polymerization/extension of Pu27 mutant and Pu27rev oligomers at 10 uM preincubated for 6 hrs followed by Taq polymerase addition by PCR stop assay; outline: as §4
[19] = molecular target: Telomerase reverse transcriptase (Homo sapiens) (UniProt O14746); assay: Inhibition of telomerase activity in human MDA-MB-231 cells using amplifour TS primer preincubated for 48 to 72 hrs followed by primer addition measured after 30 mins by fluorescence plate reader analysis relative to control; format: cell-based
Sequence of Telomerase reverse transcriptase (Homo sapiens) (O14746 whole entry): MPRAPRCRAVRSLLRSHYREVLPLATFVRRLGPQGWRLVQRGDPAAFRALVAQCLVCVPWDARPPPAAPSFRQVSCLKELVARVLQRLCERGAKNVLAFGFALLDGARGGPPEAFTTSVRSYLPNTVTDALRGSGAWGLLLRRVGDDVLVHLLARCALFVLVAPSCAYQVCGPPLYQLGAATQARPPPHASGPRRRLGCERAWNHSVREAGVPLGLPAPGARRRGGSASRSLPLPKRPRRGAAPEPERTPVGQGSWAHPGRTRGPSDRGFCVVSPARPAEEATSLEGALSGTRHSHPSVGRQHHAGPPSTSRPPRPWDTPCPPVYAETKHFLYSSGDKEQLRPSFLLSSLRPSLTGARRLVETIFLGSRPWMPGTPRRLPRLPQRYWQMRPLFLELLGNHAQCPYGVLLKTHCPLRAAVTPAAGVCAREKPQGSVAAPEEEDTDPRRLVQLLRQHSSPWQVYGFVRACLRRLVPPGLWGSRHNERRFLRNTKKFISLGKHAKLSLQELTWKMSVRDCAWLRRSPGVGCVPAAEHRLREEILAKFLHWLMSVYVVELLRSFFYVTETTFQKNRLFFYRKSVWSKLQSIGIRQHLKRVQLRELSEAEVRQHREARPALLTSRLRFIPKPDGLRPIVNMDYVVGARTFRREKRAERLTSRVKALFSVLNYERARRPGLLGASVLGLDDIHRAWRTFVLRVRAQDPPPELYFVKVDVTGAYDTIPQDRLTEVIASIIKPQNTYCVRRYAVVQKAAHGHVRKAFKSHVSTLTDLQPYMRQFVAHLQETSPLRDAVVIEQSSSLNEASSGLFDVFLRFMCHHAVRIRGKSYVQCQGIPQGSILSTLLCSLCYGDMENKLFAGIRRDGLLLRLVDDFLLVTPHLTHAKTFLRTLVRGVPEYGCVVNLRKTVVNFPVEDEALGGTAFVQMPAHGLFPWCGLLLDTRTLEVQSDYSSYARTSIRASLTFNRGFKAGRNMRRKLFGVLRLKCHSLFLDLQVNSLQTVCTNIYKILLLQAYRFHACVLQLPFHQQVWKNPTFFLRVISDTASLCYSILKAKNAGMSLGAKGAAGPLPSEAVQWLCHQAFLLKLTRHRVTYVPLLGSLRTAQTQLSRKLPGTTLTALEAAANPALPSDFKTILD
Outline: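 MDA-MB-231 cells, 2 × 10⁵ per T-25 flask, were treated the next morning with vehicle or compound at 0.5×, 1×, 2× or 4× GI50. After 48 or 72 h they were lysed in CHAPS buffer with RNase inhibitor on ice for 30 min. Lysate (1000 cell-equivalents) went into a fluorescent TRAP reaction at 30 °C for 30 min. TPG units were taken against an internal standard, and inhibition was expressed relative to untreated cells.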

[20] = system: MDA-MB-231; assay: Binding affinity to c-MYC G-quadruplex DNA in human MDA-MB-231 cells assessed as inhibition of c-MYC protein expression at 22.3 uM incubated for 6 hrs by Western blot analysis relative to control; format: cell-based
Outline: (§5)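 MDA-MB-231 cells were grown in DMEM with 10% heat-inactivated FBS at 37 °C and 5% CO2, then treated with DMSO vehicle or compound for 2, 6 or 24 h. Cells were washed in PBS and lysed in RIPA buffer with protease inhibitors. Blots were probed with anti-c-MYC (1:1000) and HRP anti-rabbit IgG (1:10,000), with β-actin as loading control. Band density is given as percent of vehicle at each time point.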

[21] = system: MDA-MB-231; assay: Binding affinity to c-MYC G-quadruplex DNA in human MDA-MB-231 cells assessed as inhibition of c-MYC protein expression at 22.3 uM incubated for 24 hrs by Western blot analysis relative to control; format: cell-based; outline: as §5
[22] = system: MDA-MB-231; assay: Binding affinity to c-MYC G-quadruplex DNA in human MDA-MB-231 cells assessed as inhibition of c-MYC protein expression at 111.5 uM incubated for 24 hrs by Western blot analysis relative to control; format: cell-based; outline: as §5
[23] = molecular target: Telomerase reverse transcriptase (Homo sapiens) (UniProt O14746); settings: MDA-MB-231, 25 uM
[24] = molecular target: Telomerase reverse transcriptase (Homo sapiens) (UniProt O14746); settings: MDA-MB-231, 25 uM; remark: listed apart in the source

Compound	ΔTm [1] [°C]	ΔTm [2] [°C]	ΔTm [3] [°C]	ΔTm [4] [°C]	ΔTm [5] [°C]	GI50 [8] [µM]	Activity [9]	GI50 [6] [µM]	GI50 [7] [µM]	viability at 20 µM [10] [%]	viability at 20 µM [11] [%]	viability at 20 µM [12] [%]	also measured
N=C(N)c1ccc(/N=N/Nc2ccccc2C#Cc2ccccc2)cc1	6.4	< 5	5.12	1.8	< 5	5.1	inactive	8.1	5.3	–	–	–	–
COc1ccc(C#Cc2cccc(N/N=N/c3ccc(C(=N)N)cc3)c2)cc1	7.3	< 5	5.48	2.6	< 5	5.5	inactive	5.2	5	–	–	–	–
Nc1cccc(C#Cc2ccc(F)cc2)c1	–	–	–	–	–	–	–	–	–	≥ 75	≥ 75	≥ 75	–
N=C(N)c1ccc(/N=N/Nc2cccc(C#Cc3ccccn3)c2)cc1	9.7	7.3	8.04	13.2	< 5	14.4	inactive	10.7	10.4	–	–	–	–
N=C(N)c1ccc(N)cc1	–	–	–	–	–	–	–	–	–	≥ 75	≥ 75	≥ 75	–
C[n+]1ccc(-c2c3nc(c(-c4cc[n+](C)cc4)c4ccc([nH]4)c(-c4cc[n+](C)cc4)c4nc(c(-c5cc[n+](C)cc5)c5ccc2[nH]5)C=C4)C=C3)cc1	–	–	–	–	–	14.3	–	14.6	14	–	–	–	GI50 at 72 h [14]: 16.8 µM; GI50 at 72 h [15]: 15.2 µM
N=C(N)c1ccc(/N=N/Nc2cccc(C#Cc3ccccc3)c2)cc1	7.1	< 5	6.4	3.7	< 5	9.5	inactive	6.5	5.8	–	–	–	–
C[n+]1ccc(-c2c3nc(c(-c4cc[n+](C)cc4)c4ccc([nH]4)c(-c4cc[n+](C)cc4)c4ccc([nH]4)c(-c4cc[n+](C)cc4)c4nc2C=C4)C=C3)cc1	24.1	< 5	–	46.7	< 5	–	–	–	–	–	–	–	inhibition [16]: Active; inhibition [17]: Active; inhibition [18]: Active; inhibition [19]: Dose-dependent effect; inhibition [20]: 40%; inhibition [21]: 92%; inhibition [22]: 100%; inhibition [23]: 60%; inhibition [24]: 80%
N=C(N)c1ccc(/N=N/Nc2cccc(-c3ccccc3)c2)cc1	8.8	< 5	5.48	15	< 5	–	–	–	–	≥ 75	≥ 75	≥ 75	–

Further lines, with some results ahead:

ΔTm [1] [°C]	ΔTm [2] [°C]	ΔTm [3] [°C]	ΔTm [4] [°C]	ΔTm [5] [°C]	GI50 [8] [µM]	Activity [9]	Compound	GI50 [6] [µM]	GI50 [7] [µM]	viability at 20 µM [10] [%]	viability at 20 µM [11] [%]	viability at 20 µM [12] [%]	also measured
6.6	< 5	5.3	4.2	< 5	30.2	–	C#Cc1ccc(N/N=N/c2ccc(C(=N)N)cc2)cc1	11.8	22.5	–	–	–	–
6.2	< 5	6.22	2.2	< 5	–	–	N#Cc1cccc(N/N=N/c2ccc(C(=N)N)cc2)c1	–	–	≥ 75	≥ 75	≥ 75	–
9.7	5.1	5.3	8.2	< 5	–	–	N#Cc1ccc(N/N=N/c2ccc(C(=N)N)cc2)cc1	–	–	≥ 75	≥ 75	≥ 75	–
8.2	< 5	5.48	7.1	< 5	20.5	–	C#Cc1cccc(N/N=N/c2ccc(C(=N)N)cc2)c1	16.8	18	–	–	–	Activity [13]: Active
7.1	< 5	6.4	6.4	< 5	–	–	N=C(N)c1ccc(/N=N/Nc2ccccc2)cc1	–	–	≥ 75	≥ 75	≥ 75	–
7	< 5	7.68	4.2	< 5	23.2	–	C#Cc1ccccc1N/N=N/c1ccc(C(=N)N)cc1	> 25	> 50	–	–	–	Activity [13]: Active
6.1	< 5	6.58	4.3	< 5	–	inactive	N=C(N)c1ccc(/N=N/Nc2ccncc2)cc1	–	–	≥ 75	≥ 75	≥ 75	–
